Results from ChEMBL document CHEMBL1147748, “Overlapping, nonidentical binding sites of different classes of nonpeptide antagonists for the human gonadotropin-releasing hormone receptor” (J Med Chem, 2006).

What was measured:
[1] = target: Gonadotropin-releasing hormone receptor (Homo sapiens, UniProt P30968); experiment: Displacement of [125I]-His5, D-Tyr6]GnRH from human wild type GnRHR
Procedure, shortened: (§1)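 Human GnRH-R (wild type or site-directed point mutant) was transiently expressed in COS-7 cells by electroporation, with cells cultured 36-48 h before membranes were prepared. Membranes (5-20 µg per point) were incubated 2 h at room temperature with 0.3 nM tracer and varying competitor in HEPES pH 7.5, 150 mM NaCl, 0.1% BSA, then filtered and counted.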

[2] = target: Gonadotropin-releasing hormone receptor (Homo sapiens, UniProt P30968, Y290L); experiment: Displacement of [125I]-His5, D-Tyr6]GnRH from mutant GnRHR, GnRHR Y290L
[3] = target: Gonadotropin-releasing hormone receptor (Homo sapiens, UniProt P30968, Y290Q); experiment: Displacement of [125I]-His5, D-Tyr6]GnRH from mutant GnRHR, GnRHR Y290Q
[4] = target: Gonadotropin-releasing hormone receptor (Homo sapiens, UniProt P30968, W291F); experiment: Displacement of [125I]-His5, D-Tyr6]GnRH from mutant GnRHR, GnRHR W291F
[5] = target: Gonadotropin-releasing hormone receptor (Homo sapiens, UniProt P30968, D293A); experiment: Displacement of [125I]-His5, D-Tyr6]GnRH from mutant GnRHR, GnRHR D293A; procedure, shortened: as §1
[6] = target: Gonadotropin-releasing hormone receptor (Homo sapiens, UniProt P30968, D293K); experiment: Displacement of [125I]-His5, D-Tyr6]GnRH from mutant GnRHR, GnRHR D293K; procedure, shortened: as §1
[7] = target: Gonadotropin-releasing hormone receptor (Homo sapiens, UniProt P30968, E295K); experiment: Displacement of [125I]-His5, D-Tyr6]GnRH from mutant GnRHR, GnRHR E295K; procedure, shortened: as §1
[8] = target: Gonadotropin-releasing hormone receptor (Homo sapiens, UniProt P30968, L300A); experiment: Displacement of [125I]-His5, D-Tyr6]GnRH from mutant GnRHR, GnRHR L300A; procedure, shortened: as §1
[9] = target: Gonadotropin-releasing hormone receptor (Homo sapiens, UniProt P30968, L300K); experiment: Displacement of [125I]-His5, D-Tyr6]GnRH from mutant GnRHR, GnRHR L300K; procedure, shortened: as §1
[10] = target: Gonadotropin-releasing hormone receptor (Homo sapiens, UniProt P30968, D302A); experiment: Displacement of [125I]-His5, D-Tyr6]GnRH from mutant GnRHR, GnRHR D302A; procedure, shortened: as §1
[11] = target: Gonadotropin-releasing hormone receptor (Homo sapiens, UniProt P30968, D302N); experiment: Displacement of [125I]-His5, D-Tyr6]GnRH from mutant GnRHR, GnRHR D302N; procedure, shortened: as §1
[12] = target: Gonadotropin-releasing hormone receptor (Homo sapiens, UniProt P30968, D302Q); experiment: Displacement of [125I]-His5, D-Tyr6]GnRH from mutant GnRHR, GnRHR D302Q; procedure, shortened: as §1
[13] = target: Gonadotropin-releasing hormone receptor (Homo sapiens, UniProt P30968, N305A); experiment: Displacement of [125I]-His5, D-Tyr6]GnRH from mutant GnRHR, GnRHR N305A; procedure, shortened: as §1
[14] = target: Gonadotropin-releasing hormone receptor (Homo sapiens, UniProt P30968, H306A); experiment: Displacement of [125I]-His5, D-Tyr6]GnRH from mutant GnRHR, GnRHR H306A; procedure, shortened: as §1
[15] = target: Gonadotropin-releasing hormone receptor (Homo sapiens, UniProt P30968, N315A); experiment: Displacement of [125I]-His5, D-Tyr6]GnRH from mutant GnRHR, GnRHR N315A; procedure, shortened: as §1
[16] = target: Gonadotropin-releasing hormone receptor (Homo sapiens, UniProt P30968, W280F); experiment: Displacement of [125I]-His5, D-Tyr6]GnRH from mutant GnRHR, GnRHR W280F
[17] = target: Gonadotropin-releasing hormone receptor (Homo sapiens, UniProt P30968, Y284F); experiment: Displacement of [125I]-His5, D-Tyr6]GnRH from mutant GnRHR, GnRHR Y284F
[18] = target: Gonadotropin-releasing hormone receptor (Homo sapiens, UniProt P30968, Y284L); experiment: Displacement of [125I]-His5, D-Tyr6]GnRH from mutant GnRHR, GnRHR Y284L
[19] = target: Gonadotropin-releasing hormone receptor (Homo sapiens, UniProt P30968, M24A); experiment: Displacement of [125I]-His5, D-Tyr6]GnRH from mutant GnRHR, GnRHR M24A; procedure, shortened: as §1
[20] = target: Gonadotropin-releasing hormone receptor (Homo sapiens, UniProt P30968, N27A); experiment: Displacement of [125I]-His5, D-Tyr6]GnRH from mutant GnRHR, GnRHR N27A; procedure, shortened: as §1
[21] = target: Gonadotropin-releasing hormone receptor (Homo sapiens, UniProt P30968, L117A); experiment: Displacement of [125I]-His5, D-Tyr6]GnRH from mutant GnRHR, GnRHR L117A; procedure, shortened: as §1
[22] = target: Gonadotropin-releasing hormone receptor (Homo sapiens, UniProt P30968, S168A); experiment: Displacement of [125I]-His5, D-Tyr6]GnRH from mutant GnRHR, GnRHR S168A
[23] = target: Gonadotropin-releasing hormone receptor (Homo sapiens, UniProt P30968, S168I); experiment: Displacement of [125I]-His5, D-Tyr6]GnRH from mutant GnRHR, GnRHR S168I
[24] = target: Gonadotropin-releasing hormone receptor (Homo sapiens, UniProt P30968, Q189A); experiment: Displacement of [125I]-His5, D-Tyr6]GnRH from mutant GnRHR, GnRHR Q189A; procedure, shortened: as §1
[25] = target: Gonadotropin-releasing hormone receptor (Homo sapiens, UniProt P30968, Q189K); experiment: Displacement of [125I]-His5, D-Tyr6]GnRH from mutant GnRHR, GnRHR Q189K; procedure, shortened: as §1
[26] = target: Gonadotropin-releasing hormone receptor (Homo sapiens, UniProt P30968, S203P); experiment: Displacement of [125I]-His5, D-Tyr6]GnRH from mutant GnRHR, GnRHR S203P
[27] = target: Gonadotropin-releasing hormone receptor (Homo sapiens, UniProt P30968, S203Q); experiment: Displacement of [125I]-His5, D-Tyr6]GnRH from mutant GnRHR, GnRHR S203Q
[28] = target: Gonadotropin-releasing hormone receptor (Homo sapiens, UniProt P30968, T51A); experiment: Displacement of [125I]-His5, D-Tyr6]GnRH from mutant GnRHR, GnRHR T51A
[29] = target: Gonadotropin-releasing hormone receptor (Homo sapiens, UniProt P30968, E111K); experiment: Displacement of [125I]-His5, D-Tyr6]GnRH from mutant GnRHR, GnRHR E111K; procedure, shortened: as §1
[30] = target: Gonadotropin-releasing hormone receptor (Homo sapiens, UniProt P30968, Q208E); experiment: Displacement of [125I]-His5, D-Tyr6]GnRH from mutant GnRHR, GnRHR Q208E

Gonadotropin-releasing hormone receptor (Homo sapiens, UniProt P30968, N315A), sequence (P30968 whole entry N315A): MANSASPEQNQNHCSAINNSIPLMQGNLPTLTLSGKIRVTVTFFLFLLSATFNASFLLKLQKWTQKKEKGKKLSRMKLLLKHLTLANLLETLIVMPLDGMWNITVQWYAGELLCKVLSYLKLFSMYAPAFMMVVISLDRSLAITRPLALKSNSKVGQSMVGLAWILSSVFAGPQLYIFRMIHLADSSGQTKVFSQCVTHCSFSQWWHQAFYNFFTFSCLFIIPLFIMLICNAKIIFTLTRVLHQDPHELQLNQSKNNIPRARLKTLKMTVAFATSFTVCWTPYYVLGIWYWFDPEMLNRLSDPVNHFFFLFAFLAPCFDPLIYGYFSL
Gonadotropin-releasing hormone receptor (Homo sapiens, UniProt P30968, Y290L), sequence (P30968 whole entry Y290L): as the sequence (P30968 whole entry N315A) above, with Y290L, A315N counted along it
Gonadotropin-releasing hormone receptor (Homo sapiens, UniProt P30968, N305A), sequence (P30968 whole entry N305A): as the sequence (P30968 whole entry N315A) above, with N305A, A315N counted along it
Gonadotropin-releasing hormone receptor (Homo sapiens, UniProt P30968, D302Q), sequence (P30968 whole entry D302Q): as the sequence (P30968 whole entry N315A) above, with D302Q, A315N counted along it
Gonadotropin-releasing hormone receptor (Homo sapiens, UniProt P30968, N27A), sequence (P30968 whole entry N27A): as the sequence (P30968 whole entry N315A) above, with N27A, A315N counted along it
Gonadotropin-releasing hormone receptor (Homo sapiens, UniProt P30968, W291F), sequence (P30968 whole entry W291F): as the sequence (P30968 whole entry N315A) above, with W291F, A315N counted along it
Gonadotropin-releasing hormone receptor (Homo sapiens, UniProt P30968, W280F), sequence (P30968 whole entry W280F): as the sequence (P30968 whole entry N315A) above, with W280F, A315N counted along it
Gonadotropin-releasing hormone receptor (Homo sapiens, UniProt P30968, D293A), sequence (P30968 whole entry D293A): as the sequence (P30968 whole entry N315A) above, with D293A, A315N counted along it
Gonadotropin-releasing hormone receptor (Homo sapiens, UniProt P30968, S168I), sequence (P30968 whole entry S168I): as the sequence (P30968 whole entry N315A) above, with S168I, A315N counted along it
Gonadotropin-releasing hormone receptor (Homo sapiens, UniProt P30968, S203P), sequence (P30968 whole entry S203P): as the sequence (P30968 whole entry N315A) above, with S203P, A315N counted along it
Gonadotropin-releasing hormone receptor (Homo sapiens, UniProt P30968, Y284F), sequence (P30968 whole entry Y284F): as the sequence (P30968 whole entry N315A) above, with Y284F, A315N counted along it
Gonadotropin-releasing hormone receptor (Homo sapiens, UniProt P30968, Y290Q), sequence (P30968 whole entry Y290Q): as the sequence (P30968 whole entry N315A) above, with Y290Q, A315N counted along it
Gonadotropin-releasing hormone receptor (Homo sapiens, UniProt P30968), sequence (P30968 whole entry): as the sequence (P30968 whole entry N315A) above, with A315N counted along it
Gonadotropin-releasing hormone receptor (Homo sapiens, UniProt P30968, Y284L), sequence (P30968 whole entry Y284L): as the sequence (P30968 whole entry N315A) above, with Y284L, A315N counted along it

Row | SMILES | IC50 [1] [µM] | IC50 [2] [µM] | IC50 [3] [µM] | IC50 [4] [µM] | IC50 [5] [µM] | IC50 [6] [µM] | IC50 [7] [µM] | IC50 [8] [µM] | IC50 [9] [µM] | IC50 [10] [µM] | IC50 [11] [µM] | IC50 [12] [µM] | IC50 [13] [µM] | IC50 [14] [µM] | IC50 [15] [µM] | IC50 [16] [µM] | IC50 [17] [µM] | IC50 [18] [µM] | IC50 [19] [µM] | IC50 [20] [µM] | further results
1 | CC(C)C[C@H](NC(=O)[C@@H](Cc1ccc(O)cc1)NC(=O)[C@H](Cc1c[nH]cn1)NC(=O)[C@H](CO)NC(=O)[C@H](Cc1c[nH]c2ccccc12)NC(=O)[C@H](Cc1c[nH]cn1)NC(=O)[C@@H]1CCC(=O)N1)C(=O)N[C@@H](CCCN=C(N)N)C(=O)N1CCC[C@H]1C(=O)NCC(N)=O | 0.0081 | 0.951 | 0.192 | 0.0601 | 0.0057 | 0.0048 | 0.0031 | 0.0182 | 0.0353 | 0.0422 | 0.0165 | 0.0265 | 0.0127 | 0.0506 | 0.0008 | 0.0103 | 0.0028 | 0.186 | 0.0059 | 0.0058 | IC50 [21]: 0.0041 µM; IC50 [22]: 0.004 µM; IC50 [23]: 0.0038 µM; IC50 [24]: 0.0024 µM; IC50 [25]: 0.0024 µM; IC50 [26]: 0.0054 µM; IC50 [27]: 0.0029 µM; IC50 [28]: 0.0031 µM; IC50 [29]: 0.0105 µM; IC50 [30]: 0.015 µM
2 | COc1c(C)cc(-c2[nH]c3ccc(C(C)(C)C(=O)N(CC(C)C)CC(C)C)cc3c2[C@H](C)CNCCc2ccccc2)cc1C | 0.0177 | 0.202 | 0.229 | 0.0068 | 0.0245 | 0.0561 | 0.0096 | 0.0879 | 0.277 | 0.011 | 0.0273 | 0.0206 | 0.0037 | 0.0233 | 0.0471 | 0.139 | 0.0288 | 0.277 | 0.0179 | 0.0088 | IC50 [21]: 0.0048 µM; IC50 [22]: 0.0089 µM; IC50 [23]: 0.0152 µM; IC50 [24]: 0.01 µM; IC50 [25]: 0.0158 µM; IC50 [26]: 0.0414 µM; IC50 [27]: 0.0157 µM; IC50 [28]: 0.0158 µM; IC50 [29]: 0.0136 µM; IC50 [30]: 0.006 µM
